Assay [1] in a line: reducers of endogenous Her2 protein level, primary screen, SKBR3 breast tumor cells, AlphaScreen, ATP viability (AID 461;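 active means Her2 level under about 52% in both replicate screens, with viability over 70% of control, limit read from the data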;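 on Her2 level: lower value means less Her2 protein in the cells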;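 on viability: percent of carrier control wells set as 100% viability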). As to conditions: 18-24 h, measured here: SKBR3 viability, ATP luminescence, at 10 µM. For orientation: Bead proximity is the source of the signal in Alpha formats.
Assay [2] concerns the target Receptor tyrosine-protein kinase erbB-2 (Homo sapiens) (UniProt P04626). Described as above. Particulars: 18-24 h, at 10 µM, stronger effect = lower value.
A short description of assay [3]: SK-BR-3 cell growth inhibitors, pilot screen, 24 h, human (AID 572).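 Further: compound exposure lasted between 18 and 24 h rather than exactly 24 h; 100% = carrier-treated control wells.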 As to conditions: SK-BR-3 viability, CellTiter-Glo luminescence, at 10 µM, stronger effect = lower value. (In general: ATP-based viability assays read luminescence as a measure of living cells.)
Assay [4] in a line: HUVEC growth inhibition – cell-based, human, primary screen (AID 575;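 active means viability at or below 30% in both replicate assays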;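 further: 100% = median of untreated cell wells with 0.1% DMSO on each plate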). Particulars: HUVEC proliferation, CellTiter-Glo luminescence, 72 h; at 10 µM; stronger effect = lower value. In short, it runs like this:
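Material: primary human umbilical vein endothelial cells / Schedule: 72 h exposure, 37 °C, 5% CO2, 30 min RT equilibration / Signal: ATP-based CellTiter-Glo luminescent read / Read-out basis: percent of median DMSO-control luminescence / Control set: 32 DMSO-only cell-control wells (high), 32 MePR drug-control wells (low) per plate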

Assay [5] is described as follows: growth inhibitors of H69AR lung tumor, primary screen, human, duplicate replicates (AID 580;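 active means viability at or under a set limit in both replicates, limit being median viability minus 3 SD, cut at about 48% in these data, passing the limit was not always enough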;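 further: 100% = mean luminescence of untreated wells and 0% = no signal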). As to conditions: H69AR lung tumor cells viability, ATP luminescence, 72 h; at 10 µM; stronger effect = lower value.
Assay [6] can be described thus: reversal of MRP1-mediated doxorubicin resistance, pilot screen, H69AR cells, doxorubicin co-treatment (AID 601;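 active means viability loss from added drug above about 55%, and viability with drug at most 40%, in both replicates, limit read from the data, passing the limit was not always enough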). As to conditions: CellTiter-Glo, 72 h, at 10 µM; for differential viability (reversal): stronger effect = higher value.
Assay [7] can be described thus: 384-well plate pilot, post-Golgi transport modulator project, inhibition of yeast transport mutant growth (AID 636; in the data active means inhibition above about 31%). As to conditions: absorbance 615 nm, about 18 h, stronger effect = higher value.
A short description of assay [8]: growth suppression of yeast trafficking mutant, preliminary HTS, modulators of trafficking downstream of Golgi apparatus project, 1536-format plate, OD 615 nm (AID 637; in the data active means inhibition above about 30%). As to conditions: yeast transport mutant growth, absorbance 615 nm, 18 h; stronger effect = higher value.
Setting [9] is: H69AR cells + 2 uM doxorubicin, measured here: viability with 2 uM doxorubicin, stronger effect = lower value.
[10] abbreviates: H69AR cells, compound alone cytotoxicity.

Active and inactive are the calls of the source.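 How the source made its calls, unless noted: active means viability at or below 10% of carrier control in both of two separate runs; inconclusive means viability at or below 10% in only one of the two runs; inactive means the rest.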

What is called viability is a read-out of living cells in per cent, often relative to untreated cells. One may read the inhibition as the relative decrease from the control value, in per cent.

Receptor tyrosine-protein kinase erbB-2 (Homo sapiens), sequence (P04626 whole entry, looked up): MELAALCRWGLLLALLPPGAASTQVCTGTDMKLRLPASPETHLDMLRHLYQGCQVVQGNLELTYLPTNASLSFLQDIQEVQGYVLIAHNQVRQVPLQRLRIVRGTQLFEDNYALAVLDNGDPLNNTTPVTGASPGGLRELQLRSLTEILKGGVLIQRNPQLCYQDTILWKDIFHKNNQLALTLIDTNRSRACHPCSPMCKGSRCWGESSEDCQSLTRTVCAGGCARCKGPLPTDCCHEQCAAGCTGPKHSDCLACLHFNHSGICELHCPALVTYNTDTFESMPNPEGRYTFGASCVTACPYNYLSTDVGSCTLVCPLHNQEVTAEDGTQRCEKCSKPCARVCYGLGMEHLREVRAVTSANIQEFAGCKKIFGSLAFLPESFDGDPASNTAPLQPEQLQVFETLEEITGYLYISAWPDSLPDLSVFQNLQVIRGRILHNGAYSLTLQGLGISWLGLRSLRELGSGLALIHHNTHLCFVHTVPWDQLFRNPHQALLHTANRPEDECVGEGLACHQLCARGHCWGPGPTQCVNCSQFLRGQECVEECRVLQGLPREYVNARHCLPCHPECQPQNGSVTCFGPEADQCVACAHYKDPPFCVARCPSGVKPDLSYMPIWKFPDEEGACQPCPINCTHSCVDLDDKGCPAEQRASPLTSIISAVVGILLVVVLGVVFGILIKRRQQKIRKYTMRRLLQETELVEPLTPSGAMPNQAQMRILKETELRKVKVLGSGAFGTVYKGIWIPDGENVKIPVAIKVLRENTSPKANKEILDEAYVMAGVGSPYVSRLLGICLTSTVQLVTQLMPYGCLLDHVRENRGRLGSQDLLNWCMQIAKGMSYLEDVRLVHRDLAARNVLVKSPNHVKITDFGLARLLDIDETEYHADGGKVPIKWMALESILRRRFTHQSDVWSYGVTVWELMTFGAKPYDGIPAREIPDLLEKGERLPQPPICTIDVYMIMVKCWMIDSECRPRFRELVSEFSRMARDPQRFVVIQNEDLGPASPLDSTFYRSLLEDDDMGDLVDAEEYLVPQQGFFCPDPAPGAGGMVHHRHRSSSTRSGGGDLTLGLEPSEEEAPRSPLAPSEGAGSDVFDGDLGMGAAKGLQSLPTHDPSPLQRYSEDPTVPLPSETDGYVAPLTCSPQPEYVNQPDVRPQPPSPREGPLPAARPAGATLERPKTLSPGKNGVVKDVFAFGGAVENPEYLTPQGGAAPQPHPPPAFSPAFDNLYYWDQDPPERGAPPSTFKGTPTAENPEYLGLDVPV

Turning to `CCn1cc(C(=O)N=c2sc3ccccc3n2C)c(=O)c2ccc(C)nc21`, the viability is 92.5% in assay [1]; 92.5% (inactive) in assay [3]; 80.3% (inactive) in assay [4]; 95.7% (inactive) in assay [5]; 87.8% in assay [6] (setting [9]); 95.7% in assay [6] (setting [10]). Moreover, the Her2 level in assay [2] was 84.5% (inactive). Moreover, the differential viability (reversal) in assay [6] (H69AR cells + 2 uM doxorubicin) was 7.91% (inactive). Also, the inhibition in assay [7] is 1.41% (inactive); in assay [8] it was -2.83% (inactive).
For the compound `Cc1ccsc1C1C2=C(CCCC2=O)Nc2ncnn21` (stereo not given), the viability in assay [1] is 86%; in assay [3], 86% (inactive); in assay [4], 98% (inactive); in assay [5], 92.6% (inactive); in assay [6] (setting [9]) it was 99.7%; in assay [6] (setting [10]) it was 92.6%. In addition, the Her2 level in assay [2] was 100% (inactive). Also, the differential viability (reversal) in assay [6] (H69AR cells + 2 uM doxorubicin) is -7.12% (inactive). The inhibition was -1.32% (inactive) in assay [7] and -1.31% (inactive) in assay [8].
`COc1ccc(-c2nnc(SCC(=O)c3cc(C)n(Cc4cccs4)c3C)o2)cc1`: the viability in assay [1] was 99.5%; in assay [3], 99.5% (inactive); in assay [4], 90.9% (inactive); in assay [5], 87.5% (inactive); in assay [6] (setting [9]) it was 85.7%; in assay [6] (setting [10]), 87.5%. In assay [2], the Her2 level was 114% (inactive). Further, the differential viability (reversal) in assay [6] (H69AR cells + 2 uM doxorubicin) was 1.84% (inactive). Besides, the inhibition in assay [7] was 2.6% (inactive); in assay [8], 18.2% (inactive).
As to `CC(=O)c1ccc(NC(=O)c2noc3c2CCCCC3)cc1`, the viability is 126% in assay [1]; 126% (inactive) in assay [3]; 114% (inactive) in assay [4]; 98% (inactive) in assay [5]; 80.6% in assay [6] (setting [9]); 98% in assay [6] (setting [10]). Besides, the Her2 level in assay [2] is 88% (inactive). Moreover, the differential viability (reversal) in assay [6] (H69AR cells + 2 uM doxorubicin) was 17.3% (inactive). In addition, the figures for the inhibition in assay [7] and in assay [8] were -5.26% (inactive) and 0.73% (inactive), respectively.
Turning to `CSc1nc(NC(C)(C)C)nc(Oc2ccc(=O)[nH]n2)n1`, the viability is 101% in assay [1]; 101% (inactive) in assay [3]; 107% (inactive) in assay [4]; 92.1% (inactive) in assay [5]; 91.7% in assay [6] (setting [9]); 92.1% in assay [6] (setting [10]). In assay [2], the Her2 level was 93.5% (inactive). Further, the differential viability (reversal) in assay [6] (H69AR cells + 2 uM doxorubicin) was 0.405% (inactive). Besides, the figures for the inhibition in assay [7] and in assay [8] were -3.82% (inactive) and 2.46% (inactive), respectively.
Regarding `Cc1cc(NS(=O)(=O)c2ccc(Nc3nc(-c4sc(N)nc4C)cs3)cc2)no1`, the viability was 104% in assay [1]; 104% (inactive) in assay [3]; 75.5% (inactive) in assay [4]; 98% (inactive) in assay [5]; 88.8% in assay [6] (setting [9]); 98% in assay [6] (setting [10]). In addition, the Her2 level in assay [2] is 116% (inactive). For the same compound, in assay [6] (H69AR cells + 2 uM doxorubicin), the differential viability (reversal) was 9.14% (inactive). Also, the figures for the inhibition in assay [7] and in assay [8] were -4.08% (inactive) and -4% (inactive), respectively.
Consider `COc1ccc(S(=O)(=O)N2CCOCC2)cc1C(=O)Nc1cc(C)on1`, for which the viability is 102% in assay [1]; 102% (inactive) in assay [3]; 102% (inactive) in assay [4]; 93.9% (inactive) in assay [5]; 85.8% in assay [6] (setting [9]); 93.9% in assay [6] (setting [10]). For the same compound, in assay [2], the Her2 level was 124% (inactive). Further, in assay [6] (H69AR cells + 2 uM doxorubicin), the differential viability (reversal) was 8.07% (inactive). In addition, the inhibition was -3.42% (inactive) in assay [7] and -9.83% (inactive) in assay [8].
Consider `COc1ccccc1CN1CC(C(=O)N2CCN(c3ccc(F)cc3)CC2)CC1=O` (stereo not given), for which the viability in assay [1] was 92%; in assay [3] it was 92% (inactive); in assay [4], 98% (inactive); in assay [5], 88.8% (inactive); in assay [6] (setting [9]), 92.3%; in assay [6] (setting [10]), 88.8%. For the same compound, the Her2 level in assay [2] was 86% (inactive). Besides, in assay [6] (H69AR cells + 2 uM doxorubicin), the differential viability (reversal) was -3.51% (inactive). In addition, the values for the inhibition in assay [7] and in assay [8] were -2.24% (inactive) and 11.5% (inactive), respectively.
As for `CCOc1ccccc1C(=O)NCCC(=O)O`, the viability in assay [1] was 95%; in assay [3] it was 95% (inactive); in assay [4], 111% (inactive); in assay [5] it was 96.4% (inactive); in assay [6] (setting [9]), 95.1%; in assay [6] (setting [10]), 96.4%. Also, in assay [2], the Her2 level was 112% (inactive). Besides, the differential viability (reversal) in assay [6] (H69AR cells + 2 uM doxorubicin) was 1.32% (inactive). The inhibition is -0.66% (inactive) in assay [7] and 11.3% (inactive) in assay [8].
For the compound `O=C(OCC(=O)N1CCCC1)c1cncc(Br)c1`, the viability was 106% in assay [1]; 106% (inactive) in assay [3]; 106% (inactive) in assay [4]; 102% (inactive) in assay [5]; 86.4% in assay [6] (setting [9]); 102% in assay [6] (setting [10]). Besides, the Her2 level in assay [2] is 90% (inactive). Also, the differential viability (reversal) in assay [6] (H69AR cells + 2 uM doxorubicin) was 15.6% (inactive). The results for the inhibition in assay [7] and in assay [8] were -7.57% (inactive) and 5.33% (inactive), respectively.
For the compound `CCOC(=O)CC1=C(C(=O)OCC)C(c2ccc(C)o2)C(C#N)=C(N)O1` (stereo not given), the viability in assay [1] was 95%; in assay [3], 95% (inactive); in assay [4], 107% (inactive); in assay [5], 85.6% (inactive); in assay [6] (setting [9]), 77.3%; in assay [6] (setting [10]) it was 85.6%. Further, the Her2 level in assay [2] was 104% (inactive). In addition, the differential viability (reversal) in assay [6] (H69AR cells + 2 uM doxorubicin) was 8.26% (inactive). The results for the inhibition in assay [7] and in assay [8] were 0.65% (inactive) and -9.05% (inactive), respectively.
As to `CC1=CC2=C(OC1N(C)C)c1cccc3cccc(c13)C2=O` (stereo not given), the viability in assay [1] is 106%; in assay [3] it was 106% (inactive); in assay [4], 83% (inactive); in assay [5], 78.5% (inactive); in assay [6] (setting [9]), 78.9%; in assay [6] (setting [10]), 78.5%. In addition, the Her2 level in assay [2] is 65% (inactive). Also, in assay [6] (H69AR cells + 2 uM doxorubicin), the differential viability (reversal) is -0.375% (inactive). Besides, the values for the inhibition in assay [7] and in assay [8] were 2.21% (inactive) and 6.17% (inactive), respectively.
As to `COc1ccc(CC(=O)OCc2nnc(C3COc4ccccc4O3)o2)cc1OC` (stereo not given), the viability is 116% in assay [1]; 116% (inactive) in assay [3]; 91.3% (inactive) in assay [4]; 104% (inactive) in assay [5]; 83.7% in assay [6] (setting [9]); 104% in assay [6] (setting [10]). Further, in assay [2], the Her2 level is 104% (inactive). In addition, the differential viability (reversal) in assay [6] (H69AR cells + 2 uM doxorubicin) was 19.8% (inactive). Besides, the figures for the inhibition in assay [7] and in assay [8] were -2% (inactive) and -1.64% (inactive), respectively.
As to `CCOC(=O)c1sc2ncn(/N=C/N(C)C)c(=O)c2c1C`, the viability was 98% in assay [1]; 98% (inactive) in assay [3]; 114% (inactive) in assay [4]; 100% (inactive) in assay [5]; 94.1% in assay [6] (setting [9]); 100% in assay [6] (setting [10]). Also, the Her2 level in assay [2] was 97.5% (inactive). The differential viability (reversal) in assay [6] (H69AR cells + 2 uM doxorubicin) was 5.85% (inactive). Moreover, the inhibition is -6.13% (inactive) in assay [7] and 4.68% (inactive) in assay [8].
With `CC(C)CCNC(=O)NC(=O)COc1ccccc1C#N`, the viability is 92.5% in assay [1]; 92.5% (inactive) in assay [3]; 112% (inactive) in assay [4]; 97.1% (inactive) in assay [5]; 89.8% in assay [6] (setting [9]); 97.1% in assay [6] (setting [10]). In assay [2], the Her2 level is 109% (inactive). Moreover, the differential viability (reversal) in assay [6] (H69AR cells + 2 uM doxorubicin) is 7.26% (inactive). Further, the inhibition in assay [7] was -3.78% (inactive); in assay [8] it was -5.4% (inactive).
With `O=C(CSc1nnnn1-c1ccc2c(c1)OCO2)NCc1cccs1`, the viability in assay [1] is 88%; in assay [3] it was 88% (inactive); in assay [4] it was 93.2% (inactive); in assay [5], 86.8% (inactive); in assay [6] (setting [9]) it was 93.8%; in assay [6] (setting [10]) it was 86.8%. Also, the Her2 level in assay [2] was 90.5% (inactive). The differential viability (reversal) in assay [6] (H69AR cells + 2 uM doxorubicin) is -7.04% (inactive). The inhibition in assay [7] was -5.68% (inactive); in assay [8] it was -1.64% (inactive).

Source of the values: PubChem BioAssay.
